{"data": "Published values from different studies"}
{"Structure (SMILES)": "CC[C@@]1(O)C(=O)OCc2c1cc1n(c2=O)Cc2cc3ccccc3nc2-1", "target or system": "MDCK", "test system": "Caco-2", "conditions": "100 µM, 105 min, pH 7.4", "quantity": "Papp B→A", "result": "10 ×10⁻⁶ cm/s"}
{"Structure (SMILES)": "CN(C)[C@H]1C[C@@]23CC[C@@]4(O2)C(=CC[C@]2(C)C(c5ccc6ccncc6c5)=CC[C@H]24)C=C3[C@@H](O)[C@@H]1O", "target or system": "human PBMC", "test": "cell growth or viability, flow cytometry", "quantity": "CC50", "result": "100 µM"}
{"Structure (SMILES)": "O=C(Nc1cccnn1)N1CCN([C@@H]2CCOc3cc(C(F)(F)F)ccc32)CC1", "test system": "male Sprague-Dawley rat, brain", "conditions": "oral, 1 mg/kg, 4 h", "quantity": "concentration", "result": "438 ng/g"}
{"Structure (SMILES)": "COC(=O)C(NC(=O)c1cn(CCCCCF)c2ccccc12)C(C)(C)C (stereo not drawn)", "test system": "male Sprague-Dawley rat, plasma", "conditions": "subcutaneous, 200 µg/kg", "quantity": "half-life", "result": "17.1 h"}
{"Structure (SMILES)": "N#Cc1ccc(NC(=S)NN=Cc2ccccc2)cc1", "target or system": "CRFK", "test": "cell growth or viability, MTS", "quantity": "CC50", "result": "> 100 µg/mL"}
{"Structure (SMILES)": "Cl.Cl.O=C(CCN1CCCCC1)c1ccc(-c2ccc(C(=O)CCN3CCCCC3)cc2)cc1", "test system": "Sprague-Dawley rat, plasma", "conditions": "oral, 25 mg/kg", "quantity": "half-life", "result": "6.05 h"}
{"Structure (SMILES)": "COC(=O)[C@H]1[C@@H](OC(=O)c2ccccc2)C[C@@H]2CC[C@H]1N2C", "test system": "male Sprague-Dawley rat, plasma", "conditions": "intraperitoneal, 10 mg/kg, 1 h", "quantity": "concentration", "result": "310 ng/mL"}
{"Structure (SMILES)": "N#Cc1ccc(NC(=S)NN=Cc2ccc(F)cc2)cc1", "target or system": "CRFK", "test": "cell growth or viability, MTS", "quantity": "CC50", "result": "> 100 µg/mL"}
{"Structure (SMILES)": "O=C(O)C(F)(F)C(F)(F)C(F)(F)C(F)(F)C(F)(F)C(F)(F)C(F)(F)F", "target or system": "Solute carrier family 22 member 6 (SLC22A6, Homo sapiens, UniProt Q4U2R8)", "test": "transporter uptake, substrate", "test system": "HEK293", "conditions": "2.5 min, pH 7.4", "quantity": "Km", "result": "65.8 µM"}
